In ChEMBL document CHEMBL2311406, “Structure-based design of high-affinity macrocyclic peptidomimetics to block the menin-mixed lineage leukemia 1 (MLL1) protein-protein interaction” (J Med Chem, 2013):
*1 amine or outer side, *2 acyl side, *3 side chain or, on linkers, in order; H or OH if unused. Where a SMILES comes first, the peptide text is derived from it. Bridges are numbered along the chain shown (N, C = ends). [ ]: non-standard residue; d: D form. The star is where a group is joined. 5FAM = O=C1OC2(c3ccc(O)cc3Oc3cc(O)ccc32)c2ccc(C(=O)*)cc21; Ala(indol-2-yl) = N[C@@H](Cc1cc2ccccc2[nH]1)C(=O)O; Phe(3-CF3) = N[C@@H](Cc1cccc(C(F)(F)F)c1)C(=O)O; Phe(3-Ph) = N[C@@H](Cc1cccc(-c2ccccc2)c1)C(=O)O; hhhhLys = O=C([C@H](CCCCCCCCN[*:3])N[*:1])[*:2]; X2 = CC(C)Cc1cccc(C[C@H](N[*:1])C(=O)[*:2])c1; Phe(3,5-F2) = N[C@@H](Cc1cc(F)cc(F)c1)C(=O)O; X1 = CCc1cccc(C[C@H](N[*:1])C(=O)[*:2])c1; Phe(3-Cl) = N[C@@H](Cc1cccc(Cl)c1)C(=O)O; Phe(4-Cl) = N[C@@H](Cc1ccc(Cl)cc1)C(=O)O; NH(CH2)9CO = O=C(CCCCCCCCCN[*:1])[*:2]; Phe(2-Cl) = N[C@@H](Cc1ccccc1Cl)C(=O)O; Phe(3-F) = N[C@@H](Cc1cccc(F)c1)C(=O)O; Phe(3-Me) = Cc1cccc(C[C@H](N)C(=O)O)c1; Phe(4-F) = N[C@@H](Cc1ccc(F)cc1)C(=O)O; Phe(2-F) = N[C@@H](Cc1ccccc1F)C(=O)O; Cha = N[C@@H](CC1CCCCC1)C(=O)O; Ahp(2) = CCCCC[C@H](N)C(=O)O; hLys = NCCCCC[C@H](N)C(=O)O; AEEEA = NCCOCCOCCOCC(=O)O; Ac5c = NC1(C(=O)O)CCCC1; Abu = CC[C@H](N)C(=O)O; Ac4c = NC1(C(=O)O)CCC1; Ac3c = NC1(C(=O)O)CC1; Aib = CC(C)(N)C(=O)O

Target: T1, Menin (Homo sapiens, UniProt O00255)
T1 sequence (O00255 whole entry): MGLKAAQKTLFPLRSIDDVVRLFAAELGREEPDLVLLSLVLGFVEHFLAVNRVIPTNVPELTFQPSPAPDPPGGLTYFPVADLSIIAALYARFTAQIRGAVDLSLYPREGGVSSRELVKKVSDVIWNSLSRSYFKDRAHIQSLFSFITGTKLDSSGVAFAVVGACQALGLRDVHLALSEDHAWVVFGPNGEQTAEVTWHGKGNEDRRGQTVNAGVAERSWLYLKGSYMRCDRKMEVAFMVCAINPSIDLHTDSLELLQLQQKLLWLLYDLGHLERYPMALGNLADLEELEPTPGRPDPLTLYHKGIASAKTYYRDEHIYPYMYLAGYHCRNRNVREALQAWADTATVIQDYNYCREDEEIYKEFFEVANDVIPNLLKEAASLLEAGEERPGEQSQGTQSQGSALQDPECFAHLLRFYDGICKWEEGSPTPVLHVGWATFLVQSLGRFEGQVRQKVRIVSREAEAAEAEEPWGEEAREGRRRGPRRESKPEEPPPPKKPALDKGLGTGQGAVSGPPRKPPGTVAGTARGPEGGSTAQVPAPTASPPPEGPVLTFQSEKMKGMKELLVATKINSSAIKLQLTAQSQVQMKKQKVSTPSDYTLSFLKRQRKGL
Test: Binding affinity to menin (unknown origin) after 60 mins by fluorescence polarization assay
Method in brief: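 Competitive FP with fluorescein-labeled peptide tracers. Compound in DMSO (2% final) was added to a preincubated menin/tracer complex in 100 mM potassium phosphate pH 7.5 with 100 μg/mL bovine γ-globulin and 0.02% sodium azide. Menin/tracer/detergent were 30 nM/3 nM/0.005% Triton X-100 or 3 nM/2 nM/0.02% Tween-20. Ki was derived from the fitted IC50, probe Kd and assay concentrations.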

IC50	Ki	Kd	Molecule
63.3 nM	17.5 nM	–	CC(=O)N[C@@H](CCCNC(=N)N)C(=O)N[C@@H](Cc1c[nH]c2ccccc12)C(=O)N[C@H]1CCCCCCNC(=O)[C@@H]2CCCN2C(=O)[C@H](CCCNC(=N)N)NC(=O)[C@H](C)NC(=O)[C@@H]2CCCN2C(=O)[C@H](Cc2ccccc2)NC1=O
144 nM	42.5 nM	–	CC(=O)N[C@@H](CCCNC(=N)N)C(=O)N[C@@H](Cc1c[nH]c2ccccc12)C(=O)N[C@H]1CCCCCCCCCNC(=O)[C@@H]2CCCN2C(=O)[C@H](CCCNC(=N)N)NC(=O)[C@H](C)NC(=O)[C@@H]2CCCN2C(=O)[C@H](Cc2ccccc2)NC1=O
11000 nM	3320 nM	–	CC(=O)N[C@@H](CCCNC(=N)N)C(=O)N[C@@H](Cc1c[nH]c2ccccc12)C(=O)N[C@H]1CCCCNC(=O)[C@@H]2CCCN2C(=O)[C@H](CCCNC(=N)N)NC(=O)[C@H](C)NC(=O)[C@@H]2CCCN2C(=O)[C@H](Cc2ccccc2)NC1=O (Ac-RWKFPARP; lactam 3-C)
7390 nM	2170 nM	–	CCCCC[C@H](NC(=O)[C@H](Cc1c[nH]c2ccccc12)NC(=O)[C@H](CCCNC(=N)N)NC(C)=O)C(=O)N[C@@H](Cc1ccccc1)C(=O)N1CCC[C@H]1C(=O)N[C@@H](C)C(=O)N[C@@H](CCCNC(=N)N)C(=O)N1CCC[C@H]1C(=O)NCC (Ac-RW[Ahp(2)]FPARP-NHEt)
514 nM	136 nM	–	CC(=O)N[C@@H](CCCNC(=N)N)C(=O)N[C@@H](Cc1c[nH]c2ccccc12)C(=O)N[C@H]1CCCCCNC(=O)[C@@H]2CCCN2C(=O)[C@H](CCCNC(=N)N)NC(=O)[C@H](C)NC(=O)[C@@H]2CCCN2C(=O)[C@H](Cc2ccccc2)NC1=O (Ac-RW[hLys]FPARP; lactam 3-C)
25 nM	6.9 nM	–	CC(=O)N[C@@H](CCCNC(=N)N)C(=O)N[C@@H](Cc1c[nH]c2ccccc12)C(=O)N[C@H]1CCCCCCCCNC(=O)[C@@H]2CCCN2C(=O)[C@H](CCCNC(=N)N)NC(=O)[C@H](C)NC(=O)[C@@H]2CCCN2C(=O)[C@H](Cc2ccccc2)NC1=O (Ac-RW[hhhhLys]FPARP; lactam 3-C)
2160 nM	586 nM	–	CC(=O)N[C@H]1CCCCCCCCNC(=O)[C@@H]2CCCN2C(=O)[C@H](CCCNC(=N)N)NC(=O)[C@H](C)NC(=O)[C@@H]2CCCN2C(=O)[C@H](Cc2ccccc2)NC1=O (Ac-[hhhhLys]FPARP; lactam 1-C)
665 nM	197 nM	–	C[C@@H]1NC(=O)[C@@H]2CCCN2C(=O)[C@H](Cc2ccccc2)NC(=O)[C@@H](N)CCCCCCCCNC(=O)[C@@H]2CCCN2C(=O)[C@H](CCCNC(=N)N)NC1=O (H-[hhhhLys]FPARP; lactam 1-C)
10700 nM	3180 nM	–	CC[C@@H]1NC(=O)[C@@H]2CCCN2C(=O)[C@H](Cc2ccccc2)NC(=O)[C@@H](N)CCCCCCCCNC(=O)[C@@H]2CCCN2C(=O)[C@H](CCCNC(=N)N)NC1=O (H-[hhhhLys]FP[Abu]RP; lactam 1-C)
194 nM	55.5 nM	–	N=C(N)NCCC[C@@H]1NC(=O)C2(CC2)NC(=O)[C@@H]2CCCN2C(=O)[C@H](Cc2ccccc2)NC(=O)[C@@H](N)CCCCCCCCNC(=O)[C@@H]2CCCN2C1=O (H-[hhhhLys]FP[Ac3c]RP; lactam 1-C)
6320 nM	1660 nM	–	N=C(N)NCCC[C@@H]1NC(=O)C2(CCCC2)NC(=O)[C@@H]2CCCN2C(=O)[C@H](Cc2ccccc2)NC(=O)[C@@H](N)CCCCCCCCNC(=O)[C@@H]2CCCN2C1=O (H-[hhhhLys]FP[Ac5c]RP; lactam 1-C)
226 nM	67 nM	–	CC1(C)NC(=O)[C@@H]2CCCN2C(=O)[C@H](Cc2ccccc2)NC(=O)[C@@H](N)CCCCCCCCNC(=O)[C@@H]2CCCN2C(=O)[C@H](CCCNC(=N)N)NC1=O (H-[hhhhLys]FP[Aib]RP; lactam 1-C)
3330 nM	862 nM	–	N=C(N)NCCC[C@@H]1NC(=O)C2(CCC2)NC(=O)[C@@H]2CCCN2C(=O)[C@H](CC2CCCCC2)NC(=O)[C@@H](N)CCCCCCCCNC(=O)[C@@H]2CCCN2C1=O (H-[hhhhLys][Cha]P[Ac4c]RP; lactam 1-C)
112 nM	30 nM	–	N=C(N)NCCC[C@@H]1NC(=O)C2(CCC2)NC(=O)[C@@H]2CCCN2C(=O)[C@H](Cc2ccccc2Cl)NC(=O)[C@@H](N)CCCCCCCCNC(=O)[C@@H]2CCCN2C1=O (H-[hhhhLys][Phe(2-Cl)]P[Ac4c]RP; lactam 1-C)
102 nM	27.5 nM	–	N=C(N)NCCC[C@@H]1NC(=O)C2(CCC2)NC(=O)[C@@H]2CCCN2C(=O)[C@H](Cc2ccccc2F)NC(=O)[C@@H](N)CCCCCCCCNC(=O)[C@@H]2CCCN2C1=O (H-[hhhhLys][Phe(2-F)]P[Ac4c]RP; lactam 1-C)
2520 nM	725 nM	–	N=C(N)NCCC[C@@H]1NC(=O)C2(CCC2)NC(=O)[C@@H]2CCCN2C(=O)[C@H](Cc2cccc(C(F)(F)F)c2)NC(=O)[C@@H](N)CCCCCCCCNC(=O)[C@@H]2CCCN2C1=O (H-[hhhhLys][Phe(3-CF3)]P[Ac4c]RP; lactam 1-C)

IC50	Ki	Kd	Molecule
159 nM	44.6 nM	–	N=C(N)NCCC[C@@H]1NC(=O)C2(CCC2)NC(=O)[C@@H]2CCCN2C(=O)[C@H](Cc2cccc(Cl)c2)NC(=O)[C@@H](N)CCCCCCCCNC(=O)[C@@H]2CCCN2C1=O (H-[hhhhLys][Phe(3-Cl)]P[Ac4c]RP; lactam 1-C)
25.1 nM	6.8 nM	–	N=C(N)NCCC[C@@H]1NC(=O)C2(CCC2)NC(=O)[C@@H]2CCCN2C(=O)[C@H](Cc2cccc(F)c2)NC(=O)[C@@H](N)CCCCCCCCNC(=O)[C@@H]2CCCN2C1=O (H-[hhhhLys][Phe(3-F)]P[Ac4c]RP; lactam 1-C)
1150 nM	332 nM	–	Cc1cccc(C[C@@H]2NC(=O)[C@@H](N)CCCCCCCCNC(=O)[C@@H]3CCCN3C(=O)[C@H](CCCNC(=N)N)NC(=O)C3(CCC3)NC(=O)[C@@H]3CCCN3C2=O)c1 (H-[hhhhLys][Phe(3-Me)]P[Ac4c]RP; lactam 1-C)
39400 nM	14000 nM	–	N=C(N)NCCC[C@@H]1NC(=O)C2(CCC2)NC(=O)[C@@H]2CCCN2C(=O)[C@H](Cc2cccc(-c3ccccc3)c2)NC(=O)[C@@H](N)CCCCCCCCNC(=O)[C@@H]2CCCN2C1=O (H-[hhhhLys][Phe(3-Ph)]P[Ac4c]RP; lactam 1-C)
2010 nM	549 nM	–	N=C(N)NCCC[C@@H]1NC(=O)C2(CCC2)NC(=O)[C@@H]2CCCN2C(=O)[C@H](Cc2ccc(Cl)cc2)NC(=O)[C@@H](N)CCCCCCCCNC(=O)[C@@H]2CCCN2C1=O (H-[hhhhLys][Phe(4-Cl)]P[Ac4c]RP; lactam 1-C)
422 nM	123 nM	–	N=C(N)NCCC[C@@H]1NC(=O)C2(CCC2)NC(=O)[C@@H]2CCCN2C(=O)[C@H](Cc2ccc(F)cc2)NC(=O)[C@@H](N)CCCCCCCCNC(=O)[C@@H]2CCCN2C1=O (H-[hhhhLys][Phe(4-F)]P[Ac4c]RP; lactam 1-C)
4610 nM	1330 nM	–	CCc1cccc(C[C@@H]2NC(=O)[C@@H](N)CCCCCCCCNC(=O)[C@@H]3CCCN3C(=O)[C@H](CCCNC(=N)N)NC(=O)C3(CCC3)NC(=O)[C@@H]3CCCN3C2=O)c1 (H-[hhhhLys][X1]P[Ac4c]RP; lactam 1-C)
36000 nM	11600 nM	–	CC(C)Cc1cccc(C[C@@H]2NC(=O)[C@@H](N)CCCCCCCCNC(=O)[C@@H]3CCCN3C(=O)[C@H](CCCNC(=N)N)NC(=O)C3(CCC3)NC(=O)[C@@H]3CCCN3C2=O)c1 (H-[hhhhLys][X2]P[Ac4c]RP; lactam 1-C)
6450 nM	1840 nM	–	C[C@@H]1NC(=O)[C@@H]2CCCN2C(=O)[C@H](Cc2ccccc2)NC(=O)CCCCCCCCCNC(=O)[C@@H]2CCCN2C(=O)[C@H](CCCNC(=N)N)NC1=O (cyclo(ARP[NH(CH2)9CO]FP))
–	–	1.4 nM	N=C(N)NCCC[C@H](NC(=O)COCCOCCOCCNC(=O)c1ccc2c(c1)C(=O)OC21c2ccc(O)cc2Oc2cc(O)ccc21)C(=O)N[C@@H](Cc1cc2ccccc2[nH]1)C(=O)N[C@H]1CCCCCCCCNC(=O)[C@@H]2CCCN2C(=O)[C@H](CCCNC(=N)N)NC(=O)C2(CCC2)NC(=O)[C@@H]2CCCN2C(=O)[C@H](Cc2cc(F)cc(F)c2)NC1=O ({5FAM-AEEEA}-R[Ala(indol-2-yl)][hhhhLys][Phe(3,5-F2)]P[Ac4c]RP; lactam 3-C)
9570 nM	2850 nM	–	Ac-RFPARP-NH2
85300 nM	25500 nM	–	Ac-RWRFPAR-NH2
232 nM	71.1 nM	–	Ac-RWRFPARP-NH2
11.4 nM	2.9 nM	–	Ac-RWRFPARPGTGRR-NH2
1060 nM	311 nM	–	Ac-WRFPARP-NH2
